# Active and inactive are the calls of the source. No cut-off for these calls is given here.
# Assays:
# [1] = molecular target: High affinity nerve growth factor receptor (Homo sapiens) (UniProt P04629); assay: Inhibition of recombinant human N-terminal His6-tagged TrkA (441 to 760 residues) expressed in baculovirus infected Sf21 cells assessed as remaining activity at 1 uM using Poly(Glu,Tyr) as substrate incubated for 30 mins in presence of [gamma-33P]ATP by filter binding method relative to control
# Method in brief: (§1)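 Screened at the International Centre for Protein Kinase Profiling against a 140-kinase panel, with inhibitor at 0.1 or 1 μM; activity expressed as percentage of DMSO control reactions, mean of triplicate reactions.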
# [2] = system: MEF; assay: Antiproliferative activity against NUAK1+/+ MEF cells assessed as reduction in cell viability at 10 uM after 5 days by CellTiter 96 non-radioactive cell proliferation assay; format: functional, cell-based; details: Mus musculus, time 5.0 day
# Method in brief: (§2)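 Colorimetric CellTiter 96 AQueous proliferation assay in 96-well format; 2000 cells/well seeded for U2OS, 3000 cells/well for MEFs; grown 5 days with or without 10 μM inhibitor; run in triplicate. Inhibitors dissolved in DMSO, final DMSO in medium ≤1%. MEFs cultured in DMEM/10% FBS, glutamine, non-essential amino acids, sodium pyruvate.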
# [3] = system: MEF; assay: Inhibition of NUAK1 in NUAK1+/+ MEF cells assessed as reduction in MYPT1 phosphorylation at Ser445 residues at 10 uM after 16 hrs by immunoblot analysis; format: cell-based; details: Mus musculus
# Method in brief: (§3)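 U2OS cells or NUAK1+/+ MEFs treated with or without 10 μM inhibitor for 16 h, then 20 min in EDTA-PBS dissociation buffer with 10 μM inhibitor or DMSO; detached by tapping and 70 g 3 min spin, lysed immediately and immunoblotted for MYPT1 p-Ser445; three separate experiments.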
# [4] = molecular target: T1, NUAK family SNF1-like kinase 1 (Homo sapiens) (UniProt O60285); assay: Inhibition of NUAK1 (unknown origin) expressed in HEK293 cells assessed as reduction in MYPT1 phosphorylation at Ser445 residue at 30 uM incubated for 16 hrs by immunoblot analysis; format: cell-based
# T1 sequence (whole entry): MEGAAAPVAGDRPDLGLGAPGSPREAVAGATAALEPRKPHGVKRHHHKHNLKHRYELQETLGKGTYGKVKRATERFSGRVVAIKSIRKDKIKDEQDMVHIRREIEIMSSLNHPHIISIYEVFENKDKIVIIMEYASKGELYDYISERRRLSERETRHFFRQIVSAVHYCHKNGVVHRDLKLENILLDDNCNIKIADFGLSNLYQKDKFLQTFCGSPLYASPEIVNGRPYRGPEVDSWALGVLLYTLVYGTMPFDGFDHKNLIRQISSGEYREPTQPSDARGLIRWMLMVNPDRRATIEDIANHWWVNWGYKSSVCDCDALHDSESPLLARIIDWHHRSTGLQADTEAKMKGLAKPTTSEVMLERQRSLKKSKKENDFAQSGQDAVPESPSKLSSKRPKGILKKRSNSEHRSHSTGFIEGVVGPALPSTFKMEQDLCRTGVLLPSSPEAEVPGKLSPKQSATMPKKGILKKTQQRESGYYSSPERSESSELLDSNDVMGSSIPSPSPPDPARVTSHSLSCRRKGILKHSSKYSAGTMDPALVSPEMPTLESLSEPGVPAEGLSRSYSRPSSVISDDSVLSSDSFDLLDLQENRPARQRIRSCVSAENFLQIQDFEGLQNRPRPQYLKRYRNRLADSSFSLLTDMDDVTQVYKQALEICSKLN
# Method in brief: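 HEK-293 Flp/In T-Rex cells stably expressing HA–NUAK1 or HA–NUAK1[A195T] (doxycycline 0.1 μg/ml, 16–24 h to induce) treated with inhibitor 16 h, then detached in EDTA-PBS dissociation buffer containing the same inhibitor concentration, tapped and spun 70 g 3 min; lysed, endogenous MYPT1 immunoprecipitated from 0.5 mg lysate and immunoblotted for p-Ser445 and total MYPT1; three separate experiments.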
# [5] = system: U2OS; assay: Antiproliferative activity against human U2OS cells assessed as reduction in cell viability at 10 uM after 5 days by CellTiter 96 non-radioactive cell proliferation assay; format: functional, cell-based; details: time 5.0 day; method in brief: as §2
# [6] = molecular target: T1, NUAK family SNF1-like kinase 1 (Homo sapiens); assay: Inhibition of NUAK1 in HEK293 cells assessed as reduction in MYPT1 phosphorylation at Ser445 residue at 10 uM incubated for 16 hrs by immunoblot analysis; format: cell-based
# Method in brief: (§4)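 HEK-293 cells exposed to inhibitor or DMSO for 16 h; medium replaced by EDTA-PBS dissociation buffer with the same inhibitor concentration to induce detachment (gentle tapping, 70 g, 3 min); cells lysed at once; MYPT1 immunoprecipitated from 0.5 mg lysate, blotted for p-Ser445 and total MYPT1; repeated three times.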
# [7] = system: U2OS; assay: Inhibition of cell invasion in human U2OS cells at 10 uM incubated for 16 hrs by matrigel based transwell assay; format: functional
# Method in brief: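 Growth-factor-reduced Matrigel Transwell invasion: U2OS cells serum-deprived 2 h, detached, 2.5×10^5 cells in DMEM/1% BSA added to upper chambers in triplicate, DMEM/10% FBS as chemoattractant below; 16 h at 37 °C, 5% CO2 with or without 10 μM inhibitor in both compartments; cells on lower filter face fixed, stained, imaged ×10 and counted; mean ± S.D.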
# [8] = system: MEF; assay: Inhibition of cell migration in NUAK1+/+ MEF cells at 10 uM pre incubated for 1 hr followed by overnight incubation and measured after 15 to 20 hrs by microscopic based wound healing assay; format: functional; details: Mus musculus
# Method in brief: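 Wound healing: equal MEF numbers loaded into both chambers of inserts with a 500 μm gap, inhibitor (10 μM) added 1 h before; after overnight at 37 °C, 5% CO2 insert removed and gap closure filmed by time-lapse microscopy every 2 min over 15–20 h; triplicate.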
# [9] = molecular target: T1, NUAK family SNF1-like kinase 1 (Homo sapiens); assay: Inhibition of NUAK1 in human U2OS cells assessed as reduction in MYPT1 phosphorylation at Ser445 residues at 10 uM after 16 hrs by immunoblot analysis; format: cell-based; method in brief: as §3
# [10] = molecular target: Tyrosine-protein kinase JAK2 (Homo sapiens) (UniProt O60674); assay: Inhibition of JAK2 (unknown origin) activity at 1 uM relative to control; method in brief: as §1
# [11] = molecular target: T2, Aurora kinase A (Homo sapiens) (UniProt O14965); assay: Inhibition of recombinant human N-terminal Hi6-tagged Aurora A (2 to 403 residues) expressed in Escherichia coli 1 uM using LRRLSLGLRRLSLGLRRLSLGLRRLSLG as substrate incubated for 30 mins in presence of [gamma-33P]ATP by filter binding method; method in brief: as §1
# T2 sequence (whole entry): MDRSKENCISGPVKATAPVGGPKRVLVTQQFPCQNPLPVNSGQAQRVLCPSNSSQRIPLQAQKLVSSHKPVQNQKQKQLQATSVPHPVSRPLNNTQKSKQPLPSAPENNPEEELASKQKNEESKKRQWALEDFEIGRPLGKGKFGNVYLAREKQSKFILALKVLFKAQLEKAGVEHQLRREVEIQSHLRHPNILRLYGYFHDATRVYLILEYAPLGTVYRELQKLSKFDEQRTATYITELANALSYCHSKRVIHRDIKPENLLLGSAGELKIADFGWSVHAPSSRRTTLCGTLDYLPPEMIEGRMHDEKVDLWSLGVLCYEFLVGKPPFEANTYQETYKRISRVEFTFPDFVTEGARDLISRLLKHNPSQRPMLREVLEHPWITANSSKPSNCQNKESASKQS
# [12] = molecular target: MAP/microtubule affinity-regulating kinase 3 (Homo sapiens) (UniProt P27448); assay: Inhibition of recombinant human N-terminal His6-tagged MARK3 (2 to 729 residues) expressed in baculovirus infected Sf21 cells at 1 uM using CHKtide as substrate incubated for 30 mins in presence of [gamma-33P]ATP by filter binding method; method in brief: as §1
# [13] = molecular target: AMPK alpha1/beta2/gamma1 (Homo sapiens) (UniProt O43741+P54619+Q13131); assay: Inhibition of recombinant N-terminal His6-tagged human AMPKalpha1 (11 to 559 residues)/AMPKbeta2 (1 to 272 residues)/AMPKgamma1 (1 to 331 residues) expressed in baculovirus infected Sf21 cells at 1 uM using SAMS as substrate incubated for 30 mins in presence of [gamma-33P]ATP by filter binding method; method in brief: as §1
# [14] = molecular target: Aurora kinase B (Homo sapiens) (UniProt Q96GD4); assay: Inhibition of recombinant human N-terminal His6-tagged Aurora B (1 to 344 residues) expressed in Escherichia coli at 1 uM using LRRLSLGLRRLSLGLRRLSLGLRRLSLG as substrate incubated for 30 mins in presence of [gamma-33P]ATP by filter binding method; method in brief: as §1
# [15] = molecular target: T1, NUAK family SNF1-like kinase 1 (Homo sapiens); assay: Inhibition of NUAK1 in HEK293 cells assessed as reduction in MYPT1 phosphorylation at Ser445 residue at 0.1 to 10 uM incubated for 16 hrs by immunoblot analysis; format: cell-based; details: dose 0.1-10 µM; method in brief: as §4
# [16] = molecular target: Serine/threonine-protein kinase BRSK1 (Homo sapiens) (UniProt Q8TDC3); assay: Inhibition of recombinant human N-terminal His6-tagged BRSK1 (2 to 778 residues) expressed in baculovirus infected Sf21 cells at 1 uM using KKLNRTLSFAEPG as substrate incubated for 30 mins in presence of [gamma-33P]ATP by filter binding method; method in brief: as §1
# [17] = molecular target: NUAK family SNF1-like kinase 2 (Homo sapiens) (UniProt Q9H093); assay: Inhibition of GST-tagged NUAK2 (unknown origin) expressed in HEK293 cells using ALNRTSSDSALHRRR as substrate incubated for 30 mins in presence of [gamma-32P]-ATP by Cerenkov counting method; format: cell-based
# Method in brief: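 GST–NUAK2 purified on glutathione–Sepharose from HEK-293 cells 36–48 h after transient transfection; 100 ng enzyme in 50 mM Tris/HCl pH 7.5, 0.1 mM EGTA, 10 mM magnesium acetate, 200 μM Sakamototide, 0.1 mM [γ-32P]ATP, inhibitor in DMSO; 30 min at 30 °C, stopped with 25 mM EDTA, spotted on P81, Cerenkov counted; triplicate; IC50 by non-linear regression versus DMSO control.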
# [18] = molecular target: Serine/threonine-protein kinase MARK1 (Homo sapiens) (UniProt Q9P0L2); assay: Inhibition of recombinant human N-terminal His6-tagged MARK1 (2 to 795 residues) expressed in baculovirus infected Sf21 cells at 1 uM using KKKVSRSGLYRSPSMPENLNRPR as substrate incubated for 30 mins in presence of [gamma-33P]ATP by filter binding method; method in brief: as §1
# [19] = molecular target: Tyrosine-protein kinase ABL1 (Homo sapiens) (UniProt P00519); assay: Inhibition of recombinant human N-terminal GST-tagged ABL (118 to 535 residues) expressed in Escherichia coli co-expressed with His-tagged YopH at 1 uM using EAIYAAPFAKKK as substrate incubated for 30 mins in presence of [gamma-33P]ATP by filter binding method
# Method in brief: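 Run within a 140-kinase specificity panel at the International Centre for Protein Kinase Profiling. Compounds were dissolved in DMSO and tested in vitro at 0.1 or 1 μM. Activity is expressed as percentage of kinase activity in DMSO control reactions, as the mean ± S.D. of triplicate reactions.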
# Sequence of NUAK family SNF1-like kinase 2 (Homo sapiens) (Q9H093 whole entry): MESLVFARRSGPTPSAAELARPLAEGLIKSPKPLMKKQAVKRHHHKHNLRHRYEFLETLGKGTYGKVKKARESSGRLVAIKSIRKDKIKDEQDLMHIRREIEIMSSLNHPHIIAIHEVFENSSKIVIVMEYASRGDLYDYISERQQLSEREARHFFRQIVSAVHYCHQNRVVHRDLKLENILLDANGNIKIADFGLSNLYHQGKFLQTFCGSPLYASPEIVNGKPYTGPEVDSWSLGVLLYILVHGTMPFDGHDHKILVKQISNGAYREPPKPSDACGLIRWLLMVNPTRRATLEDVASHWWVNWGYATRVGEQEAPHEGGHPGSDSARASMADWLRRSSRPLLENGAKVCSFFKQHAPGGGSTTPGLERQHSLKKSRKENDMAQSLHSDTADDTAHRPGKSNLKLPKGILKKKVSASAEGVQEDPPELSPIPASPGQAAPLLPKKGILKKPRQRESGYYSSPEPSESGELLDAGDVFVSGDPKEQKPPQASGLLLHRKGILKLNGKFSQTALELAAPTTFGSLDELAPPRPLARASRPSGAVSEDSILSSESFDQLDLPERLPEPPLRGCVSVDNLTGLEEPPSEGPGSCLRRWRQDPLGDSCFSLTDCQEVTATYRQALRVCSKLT
# Sequence of Tyrosine-protein kinase ABL1 (Homo sapiens) (P00519 whole entry, the tested form may be a part): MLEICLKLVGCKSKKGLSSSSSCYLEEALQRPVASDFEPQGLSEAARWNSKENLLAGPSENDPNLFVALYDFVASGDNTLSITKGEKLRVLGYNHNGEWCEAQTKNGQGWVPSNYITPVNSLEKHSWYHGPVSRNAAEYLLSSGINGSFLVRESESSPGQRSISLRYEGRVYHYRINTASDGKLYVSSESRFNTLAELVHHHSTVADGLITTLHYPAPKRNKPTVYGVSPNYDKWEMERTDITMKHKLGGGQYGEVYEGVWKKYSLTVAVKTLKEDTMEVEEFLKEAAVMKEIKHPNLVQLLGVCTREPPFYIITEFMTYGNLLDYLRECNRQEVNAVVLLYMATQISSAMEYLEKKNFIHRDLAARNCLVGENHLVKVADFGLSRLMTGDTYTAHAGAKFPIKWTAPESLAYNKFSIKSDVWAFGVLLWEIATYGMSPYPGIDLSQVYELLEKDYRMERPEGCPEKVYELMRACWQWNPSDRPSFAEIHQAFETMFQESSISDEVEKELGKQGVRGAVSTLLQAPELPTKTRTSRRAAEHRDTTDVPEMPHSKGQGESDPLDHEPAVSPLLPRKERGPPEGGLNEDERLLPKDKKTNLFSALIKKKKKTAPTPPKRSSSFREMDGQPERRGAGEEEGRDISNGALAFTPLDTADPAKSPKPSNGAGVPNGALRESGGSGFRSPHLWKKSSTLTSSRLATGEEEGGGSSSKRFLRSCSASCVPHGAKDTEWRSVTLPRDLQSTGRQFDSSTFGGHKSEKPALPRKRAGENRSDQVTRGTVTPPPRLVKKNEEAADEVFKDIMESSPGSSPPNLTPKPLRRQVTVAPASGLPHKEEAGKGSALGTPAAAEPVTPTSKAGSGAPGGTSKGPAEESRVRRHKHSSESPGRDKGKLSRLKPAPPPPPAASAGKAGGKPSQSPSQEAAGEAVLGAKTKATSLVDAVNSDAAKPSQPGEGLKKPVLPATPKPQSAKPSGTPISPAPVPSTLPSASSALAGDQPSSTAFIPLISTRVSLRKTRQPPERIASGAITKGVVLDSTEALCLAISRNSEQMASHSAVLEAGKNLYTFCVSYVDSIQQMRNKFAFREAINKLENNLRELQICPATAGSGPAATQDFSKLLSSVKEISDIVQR
# Sequence of Aurora kinase B (Homo sapiens) (Q96GD4 whole entry, the tested form may be a part): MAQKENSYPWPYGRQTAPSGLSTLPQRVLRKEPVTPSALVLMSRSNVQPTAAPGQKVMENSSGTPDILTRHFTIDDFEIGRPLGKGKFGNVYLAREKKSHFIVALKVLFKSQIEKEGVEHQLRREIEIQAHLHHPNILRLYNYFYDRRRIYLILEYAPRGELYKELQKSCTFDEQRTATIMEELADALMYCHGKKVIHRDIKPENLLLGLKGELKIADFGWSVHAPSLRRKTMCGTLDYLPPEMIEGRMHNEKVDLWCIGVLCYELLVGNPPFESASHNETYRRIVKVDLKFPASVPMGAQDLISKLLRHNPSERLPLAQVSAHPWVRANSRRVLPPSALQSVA
# Sequence of Tyrosine-protein kinase JAK2 (Homo sapiens) (O60674 whole entry, the tested form may be a part): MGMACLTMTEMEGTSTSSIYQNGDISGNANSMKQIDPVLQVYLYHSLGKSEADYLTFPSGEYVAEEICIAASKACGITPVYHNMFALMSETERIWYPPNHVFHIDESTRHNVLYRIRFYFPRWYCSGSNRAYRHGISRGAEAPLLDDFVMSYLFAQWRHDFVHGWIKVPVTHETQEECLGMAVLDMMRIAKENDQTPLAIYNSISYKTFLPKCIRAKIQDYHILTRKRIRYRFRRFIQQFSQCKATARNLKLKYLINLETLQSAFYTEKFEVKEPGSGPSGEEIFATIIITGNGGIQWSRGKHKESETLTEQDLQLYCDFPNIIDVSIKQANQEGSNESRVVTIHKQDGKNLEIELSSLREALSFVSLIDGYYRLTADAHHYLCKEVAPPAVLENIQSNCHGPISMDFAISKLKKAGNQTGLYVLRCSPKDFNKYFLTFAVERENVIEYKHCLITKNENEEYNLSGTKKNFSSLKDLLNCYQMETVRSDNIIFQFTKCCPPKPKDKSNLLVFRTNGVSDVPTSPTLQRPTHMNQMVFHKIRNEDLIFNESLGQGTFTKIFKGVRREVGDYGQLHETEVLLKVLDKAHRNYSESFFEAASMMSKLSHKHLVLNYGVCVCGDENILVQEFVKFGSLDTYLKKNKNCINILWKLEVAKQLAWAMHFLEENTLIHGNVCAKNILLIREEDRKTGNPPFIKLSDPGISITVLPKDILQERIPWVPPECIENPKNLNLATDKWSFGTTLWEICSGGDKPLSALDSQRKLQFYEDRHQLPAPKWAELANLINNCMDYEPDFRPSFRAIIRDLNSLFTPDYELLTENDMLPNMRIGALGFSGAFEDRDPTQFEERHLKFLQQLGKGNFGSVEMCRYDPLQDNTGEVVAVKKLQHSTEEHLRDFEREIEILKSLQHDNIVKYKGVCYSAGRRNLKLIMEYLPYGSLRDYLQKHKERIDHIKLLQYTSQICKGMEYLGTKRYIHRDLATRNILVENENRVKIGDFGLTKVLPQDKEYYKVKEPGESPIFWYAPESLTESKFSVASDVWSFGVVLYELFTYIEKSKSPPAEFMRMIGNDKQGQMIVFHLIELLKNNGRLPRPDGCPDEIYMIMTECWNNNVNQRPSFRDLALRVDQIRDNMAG
# Sequence of Serine/threonine-protein kinase MARK1 (Homo sapiens) (Q9P0L2 whole entry, looked up, the tested form may be a part): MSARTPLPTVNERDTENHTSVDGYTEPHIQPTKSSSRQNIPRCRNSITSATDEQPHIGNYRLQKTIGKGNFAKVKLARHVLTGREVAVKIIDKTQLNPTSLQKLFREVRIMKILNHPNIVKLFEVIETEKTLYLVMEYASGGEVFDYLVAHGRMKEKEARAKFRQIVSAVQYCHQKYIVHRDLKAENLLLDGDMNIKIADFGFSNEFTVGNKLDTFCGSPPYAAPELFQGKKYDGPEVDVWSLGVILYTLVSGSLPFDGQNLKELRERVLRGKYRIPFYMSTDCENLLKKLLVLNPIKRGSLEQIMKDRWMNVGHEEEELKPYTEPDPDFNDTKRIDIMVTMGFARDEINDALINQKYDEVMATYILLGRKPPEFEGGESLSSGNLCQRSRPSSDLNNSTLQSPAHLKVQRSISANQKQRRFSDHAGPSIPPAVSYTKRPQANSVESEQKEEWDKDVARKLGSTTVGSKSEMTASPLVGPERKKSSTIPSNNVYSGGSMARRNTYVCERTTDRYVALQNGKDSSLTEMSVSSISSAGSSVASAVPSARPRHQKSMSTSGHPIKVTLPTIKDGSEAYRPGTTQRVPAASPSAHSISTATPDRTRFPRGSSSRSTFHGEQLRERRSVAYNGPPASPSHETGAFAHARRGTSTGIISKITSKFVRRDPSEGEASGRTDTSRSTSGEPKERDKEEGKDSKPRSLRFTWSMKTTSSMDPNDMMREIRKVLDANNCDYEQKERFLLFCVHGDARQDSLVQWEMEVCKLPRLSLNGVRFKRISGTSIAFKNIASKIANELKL
# Sequence of High affinity nerve growth factor receptor (Homo sapiens) (P04629 33-796 limits assumed): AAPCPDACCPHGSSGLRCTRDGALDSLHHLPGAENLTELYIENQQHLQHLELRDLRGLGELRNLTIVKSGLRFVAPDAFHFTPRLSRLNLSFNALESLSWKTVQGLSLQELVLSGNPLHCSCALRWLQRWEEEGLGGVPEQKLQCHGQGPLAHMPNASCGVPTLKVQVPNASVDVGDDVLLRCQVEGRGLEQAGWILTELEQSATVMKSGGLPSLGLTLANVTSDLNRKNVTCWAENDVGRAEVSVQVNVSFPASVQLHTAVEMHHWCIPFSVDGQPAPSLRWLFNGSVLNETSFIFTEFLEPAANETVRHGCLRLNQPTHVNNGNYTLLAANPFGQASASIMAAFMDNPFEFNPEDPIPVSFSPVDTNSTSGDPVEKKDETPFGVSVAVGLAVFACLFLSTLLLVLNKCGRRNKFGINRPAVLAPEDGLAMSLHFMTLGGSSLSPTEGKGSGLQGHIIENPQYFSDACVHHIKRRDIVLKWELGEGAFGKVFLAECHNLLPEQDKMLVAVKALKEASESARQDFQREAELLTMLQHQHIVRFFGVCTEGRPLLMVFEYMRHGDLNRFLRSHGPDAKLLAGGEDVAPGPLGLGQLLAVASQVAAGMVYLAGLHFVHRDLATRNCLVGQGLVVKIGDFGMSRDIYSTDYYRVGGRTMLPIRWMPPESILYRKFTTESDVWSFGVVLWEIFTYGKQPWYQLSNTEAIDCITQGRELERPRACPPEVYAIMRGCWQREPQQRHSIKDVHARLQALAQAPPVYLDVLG
SMILES,Activity [1] [%],inhibition [2],inhibition [3],inhibition [4],inhibition [5],inhibition [6],inhibition [7],inhibition [8],inhibition [9],inhibition [10],inhibition [11],inhibition [12],inhibition [13],inhibition [14],inhibition [15],inhibition [16],inhibition [17],inhibition [18],inhibition [19]
Cc1nc(Nc2cnn(C3CCNCC3)c2)nc2c1N(C)C(=O)c1cc3ccccc3cc1N2C,82,Active,Active,Active,Active,Active,Active,Active,Active,,,,,,,,,,
CN1C(=O)c2ccccc2N(C)c2nc(Nc3cnn(C4CCNCC4)c3)ncc21,,,,,,,,,,Active,Active,Active,Active,Active,Active,Active,inactive,Active,Active
CN1C(=O)c2cc3ccccc3cc2N(C)c2nc(Nc3cnn(C4CCNCC4)c3)ncc21,,,,,,,,,,Active,Active,,,Active,Active,,inactive,,Active
